# INS-1E rescue: INS-1E beta cell protection from cytokine death. INS-1E cytokine-induced death, ATP luminescence, 48 h; normalised: neutral wells 0, positive control 100. protection from cytokine-induced ATP loss, % at 10 µM. actives 0.1% (n = 20,000);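 active = mean replicate protection from cytokine-induced ATP loss at least 50% and at least 75% of replicates each reaching 50%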
#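 assay system = INS-1E rat insulinoma cells | amount = 8000 cells per well | medium = phenol-red-free RPMI with 5% fetal bovine serum | doses = one compound concentration, pin transfer | timing = 48 h cytokine plus compound treatment, 10 min reagent incubation | also added = IL-1β, TNF-α and IFN-γ cytokine mix | signal = CellTiter-Glo luminescence measuring cellular ATP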
# A1 apoptosis 2: A1 inhibition read as caspase activation | MEF A1-2A-BIM cells, caspase-Glo luminescence, 3 h; percent of clofoctol response, DMSO zero | caspase activation, % (no concentration beside the values) | 24,000 tested, under 10 active; in the data active = caspase activation above about 5.9%
#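 Material: mouse embryonic fibroblasts co-expressing A1 and BIM (A1-2A-BIM), primed for A1 dependence / Quantity: 2500 cells/well / Buffer or medium: RPMI-1640 growth medium with 10% FBS / Doses: 50 nL compound per well, pinned / Schedule: 3 h compound exposure at 37 °C / Signal: Caspase-Glo luminescence (DEVD substrate) / Measure: Caspase-3/7 activation, seen as rise in luminescence signal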
# T cruzi HTS: intracellular Trypanosoma cruzi inhibition. intracellular Trypanosoma cruzi in host cells, plate reader. AID 651903. activity score (inhibition), % at 5.01 µM. actives 4.9% (n = 22,000); in the data active = activity score above about 55%;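 also: parasites and compound incubated about four days before reading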
# Hits are given with their value; i = inactive; nt = no result shown. The sample as a whole holds a higher share of hits than the screen did.
SMILES,INS-1E rescue,A1 apoptosis 2,T cruzi HTS
C[C@@H]1CCCCO[C@@H](CN(C)S(=O)(=O)c2ccccc2)[C@@H](C)CN([C@H](C)CO)C(=O)c2cc(NC(=O)Nc3ccc(C(F)(F)F)cc3)ccc2O1,i,i,68.6
C[C@H](CO)N1C[C@H](C)[C@@H](CN(C)Cc2ccc(Cl)c(Cl)c2)Oc2ccc(NC(=O)Cc3cn(C)c4ccccc34)cc2C1=O,i,i,i
C[C@@H]1CCCCO[C@H](CN(C)Cc2ccc(C(F)(F)F)cc2)[C@H](C)CN([C@H](C)CO)C(=O)c2cc(NC(=O)Nc3cccc4ccccc34)ccc2O1,nt,i,nt
C[C@@H]1CN([C@@H](C)CO)C(=O)Cc2cc(NC(=O)Nc3cccc4ccccc34)ccc2O[C@@H]1CN(C)C(=O)Nc1ccc(C(F)(F)F)cc1,i,i,i
C[C@@H]1CCCCO[C@H](CN(C)C(=O)Nc2ccc(C(F)(F)F)cc2)[C@@H](C)CN([C@H](C)CO)C(=O)c2cc(NC(=O)c3ccccc3)ccc2O1,i,nt,59
C[C@@H]1CCCCO[C@H](CN(C)Cc2ccc(C(F)(F)F)cc2)[C@@H](C)CN([C@H](C)CO)C(=O)c2cc(NC(=O)Nc3cccc4ccccc34)ccc2O1,i,nt,74
C[C@H](CO)N1C[C@H](C)[C@H](CN(C)Cc2ccccc2)Oc2ccc(NC(=O)Nc3cccc4ccccc34)cc2CC1=O,i,nt,i
C[C@@H]1CCCCO[C@@H](CN(C)Cc2ccc(Cl)c(Cl)c2)[C@@H](C)CN([C@H](C)CO)C(=O)c2cc(NC(=O)NC3CCCCC3)ccc2O1,i,i,66
CC(C)(C)NC(=O)C(OC(=O)c1ccccc1)c1cccs1 (stereo not given),nt,i,nt
C[C@@H]1CN([C@@H](C)CO)C(=O)c2cccc(NS(=O)(=O)c3ccc(F)cc3)c2O[C@@H]1CN(C)Cc1ccc(C(=O)Nc2ccccc2N)cc1,i,nt,i
Cc1noc(C)c1S(=O)(=O)Nc1ccc2c(c1)C(=O)N([C@H](C)CO)C[C@H](C)[C@@H](CN(C)Cc1ccc(Cl)c(Cl)c1)O2,i,nt,63
O=C(CCCCC(=O)N/N=C/c1ccoc1)NO,i,i,i
O=C(N/N=C/c1ccc(Oc2ccccc2)cc1)c1ccccc1O,i,i,i
C[C@@H]1CN([C@H](C)CO)C(=O)c2cccc(NC(=O)c3nc4ccccc4s3)c2O[C@@H]1CN(C)Cc1ccc(C(=O)Nc2ccccc2N)cc1,nt,i,nt
C[C@H]1CN([C@@H](C)CO)C(=O)c2cccc(NS(=O)(=O)c3ccc(F)cc3)c2O[C@H]1CN(C)Cc1ccc(C(=O)Nc2ccccc2N)cc1,i,i,60
O=C(O)CCCCCCC(=O)N/N=C/c1ccc2ccccc2n1,i,i,i
O=C1c2ccccc2C(=O)N1[C@@H]1CCCN(Cc2cccc(OCCO)c2)C1,nt,i,nt
CNC[C@@H]1OCCCC[C@H](C)Oc2ccc(NC(=O)Nc3cccc4ccccc34)cc2C(=O)N([C@@H](C)CO)C[C@H]1C,nt,i,nt
O=C(CCCCCC(=O)Nc1ccccc1O)N/N=C/c1ccc2c(c1)CCO2,i,i,i
C[C@@H]1CCCCO[C@@H](CN(C)Cc2ccccc2)[C@@H](C)CN([C@H](C)CO)C(=O)c2cc(NC(=O)Nc3ccc(C(F)(F)F)cc3)ccc2O1,i,nt,71
COC(=O)CCCCCCC(=O)N/N=C/c1cc(Br)cc(OC)c1O,i,i,i
C[C@@H]1CN([C@@H](C)CO)C(=O)c2cc(NC(=O)Nc3ccc(C(F)(F)F)cc3)ccc2O[C@@H]1CN(C)C(=O)Nc1ccc(F)cc1,i,nt,58
C[C@@H]1CCCCO[C@H](CN(C)C(=O)c2ccccc2)[C@@H](C)CN([C@@H](C)CO)C(=O)c2cc(NC(=O)Nc3ccc(C(F)(F)F)cc3)ccc2O1,nt,i,nt
C[C@@H]1CCCCO[C@H](CN(C)Cc2ccc(Cl)c(Cl)c2)[C@@H](C)CN([C@@H](C)CO)C(=O)c2cc(NS(=O)(=O)c3ccc(Cl)cc3)ccc2O1,nt,i,nt
C[C@H](CO)N1C[C@H](C)[C@H](CN(C)C(=O)Nc2ccc(C(F)(F)F)cc2)Oc2ccc(NC(=O)Nc3cccc4ccccc34)cc2CC1=O,i,i,i
SMILES,INS-1E rescue,A1 apoptosis 2,T cruzi HTS
O=C(CCCCCCC(=O)Nc1ccccc1O)N/N=C/c1ccccc1C(=O)O,i,nt,i
C[C@H](CO)N1C[C@H](C)[C@H](CN(C)S(=O)(=O)c2ccc(F)cc2)Oc2ccc(NC(=O)Nc3ccc(C(F)(F)F)cc3)cc2C1=O,nt,i,i
COc1ccc(/C=N/NC(=O)CCCCCCC(=O)Nc2ccccc2O)c(O)c1,i,nt,i
C[C@@H]1CN([C@@H](C)CO)C(=O)c2cccc(NC(=O)c3ccncc3)c2O[C@H]1CN(C)CC1CC1,i,i,i
O=C(CCCCC(=O)N/N=C/c1ccc([N+](=O)[O-])s1)NO,i,i,i
CC(C)NC(=O)Nc1ccc2c(c1)C(=O)N([C@H](C)CO)C[C@@H](C)[C@H](CN(C)C(=O)Nc1ccc(C(F)(F)F)cc1)OCCCC[C@H](C)O2,nt,i,nt
C[C@H](CO)N1C[C@H](C)[C@@H](CN(C)Cc2ccc3c(c2)OCO3)Oc2c(NS(=O)(=O)c3ccc(Cl)cc3)cccc2C1=O,i,i,58
C[C@H](CO)N1C[C@H](C)[C@@H](CN(C)Cc2ccccc2)Oc2ccc(NS(=O)(=O)c3ccc(F)cc3)cc2CC1=O,nt,i,nt
COc1cc2c(cc1O)C(C1CC1)N(C)CC2 (stereo not given),nt,i,nt
C[C@@H]1CCCCO[C@H](CN(C)Cc2ccc(C(F)(F)F)cc2)[C@@H](C)CN([C@@H](C)CO)C(=O)c2cc(NC(=O)c3ccccc3)ccc2O1,nt,i,nt
C[C@@H]1CCCCO[C@H](CN(C)C(=O)Nc2ccc(C(F)(F)F)cc2)[C@@H](C)CN([C@H](C)CO)C(=O)c2cc(NC(=O)Nc3ccc4c(c3)OCO4)ccc2O1,i,nt,59
O=C(CCCCCCC(=O)N/N=C/c1ccc(-n2ccnc2)cc1)NO,nt,i,nt
C[C@@H]1CN([C@H](C)CO)C(=O)Cc2cc(NS(=O)(=O)c3ccccc3)ccc2O[C@@H]1CN(C)Cc1ccc(C(=O)Nc2ccccc2N)cc1,i,i,58
COCCOC(=O)N1C(=O)[C@@]2(c3cc(C#CC4=CCCCC4)ccc31)[C@H](C(=O)N1CCN(c3ncccn3)CC1)[C@H]1C(=O)O[C@H](c3ccccc3)[C@H](c3ccccc3)N1[C@@H]2c1ccc(O)cc1,nt,i,nt
C[C@@H]1CCCCO[C@H](CN(C)C(=O)Nc2ccc(C(F)(F)F)cc2)[C@@H](C)CN([C@H](C)CO)C(=O)c2cc(NC(=O)Nc3cccc4ccccc34)ccc2O1,i,i,67
C[C@H](CO)N1C[C@H](C)[C@H](CN(C)Cc2ccc(C(F)(F)F)cc2)Oc2ccc(NC(=O)Nc3ccc(F)cc3)cc2CC1=O,i,nt,78
C[C@H]1CN([C@@H](C)CO)C(=O)c2cc(NC(=O)Cc3cn(C)c4ccccc34)ccc2O[C@@H]1CN(C)Cc1ccc(-c2ccccc2)cc1,i,i,74.8
